Measurements as given in ChEMBL document CHEMBL1777788, “Synthesis and in vitro antimicrobial activities of new (cyano-NNO-azoxy)pyrazole derivatives” (2011).
Values after ≈ are worked out from the molar mass of the structure shown.

How the values were obtained:
Assay type in all cases: functional
Candida parapsilosis [1] = assay: Antimicrobial activity against Candida parapsilosis ATCC 22019 after 48 hrs by microdilution broth method; conditions: Lodderomyces parapsilosis, ATCC 22019, 48 h
In short: (§1)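 Yeasts were grown overnight on Sabouraud dextrose agar at 35°C, suspended in water, and adjusted at 530 nm to McFarland 0.5 (approximately 1-5 x 10^6 CFU/ml). They were then diluted 1:100 and 1:20 in RPMI 1640 with 0.165 M MOPS and 2% glucose. Compound in DMSO was tested at ten concentrations, 0.25–256 mg/L, with incubation at 35°C. At 48 h, MIC was read spectrophotometrically as 50% turbidity reduction versus growth control.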

[2] = system: Cryptococcus deneoformans; assay: Antimicrobial activity against Cryptococcus neoformans var. neoformans isolate 14 after 48 hrs by microdilution broth method; conditions: isolate 14, 48 h; in short: as §1
Candida parapsilosis [3] = assay: Antimicrobial activity against Candida parapsilosis isolate 26 after 48 hrs by microdilution broth method; conditions: Lodderomyces parapsilosis, isolate 26, 48 h; in short: as §1
Nakaseomyces glabratus [4] = assay: Antimicrobial activity against Candida glabrata isolate 46 after 48 hrs by microdilution broth method; in short: as §1
Candida parapsilosis [5] = assay: Antimicrobial activity against Candida parapsilosis isolate 39 after 48 hrs by microdilution broth method; conditions: Lodderomyces parapsilosis, isolate 39, 48 h
In short: (§2)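 Yeasts grown overnight on Sabouraud dextrose agar at 35°C, suspended in sterile water, and adjusted to McFarland 0.5 at 530 nm (about 1-5 x 10^6 CFU/ml), then diluted 1:100 and 1:20 in RPMI 1640 with 0.165 M MOPS and 2% glucose. Compound in DMSO tested at ten concentrations, 0.25-256 mg/L, at 35°C. MIC read spectrophotometrically at 48 h as 50% turbidity reduction versus growth control.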

Candida tropicalis [6] = assay: Antimicrobial activity against Candida tropicalis isolate 11 after 48 hrs by microdilution broth method; conditions: isolate 11, 48 h; in short: as §1
Nakaseomyces glabratus [7] = assay: Antimicrobial activity against Candida glabrata isolate 32 after 48 hrs by microdilution broth method; conditions: isolate 32, 48 h; in short: as §1
Candida albicans [8] = assay: Antimicrobial activity against Candida albicans isolate 47 after 48 hrs by microdilution broth method; conditions: isolate 47, 48 h; in short: as §1
Pichia kudriavzevii [9] = assay: Antimicrobial activity against Candida krusei isolate 43 after 48 hrs by microdilution broth method
Candida albicans [10] = assay: Antimicrobial activity against Candida albicans isolate 31 after 48 hrs by microdilution broth method; conditions: isolate 31, 48 h; in short: as §1
Candida albicans [11] = assay: Antimicrobial activity against Candida albicans isolate 48 after 48 hrs by microdilution broth method; conditions: isolate 48, 48 h; in short: as §1
[12] = system: Cryptococcus deneoformans; assay: Antimicrobial activity against Cryptococcus neoformans var. neoformans isolate 25 after 48 hrs by microdilution broth method; conditions: isolate 25, 48 h; in short: as §1
Candida parapsilosis [13] = assay: Antimicrobial activity against Candida parapsilosis isolate 19 after 48 hrs by microdilution broth method; conditions: Lodderomyces parapsilosis, isolate 19, 48 h; in short: as §1
Pichia kudriavzevii [14] = assay: Antimicrobial activity against Candida krusei isolate 48 after 48 hrs by microdilution broth method
Pichia kudriavzevii [15] = assay: Antimicrobial activity against Candida krusei isolate 31 after 48 hrs by microdilution broth method; conditions: isolate 31, 48 h; in short: as §1
[16] = system: Cryptococcus deneoformans; assay: Antimicrobial activity against Cryptococcus neoformans var. neoformans isolate 30 after 48 hrs by microdilution broth method; conditions: isolate 30, 48 h; in short: as §1
Candida tropicalis [17] = assay: Antimicrobial activity against Candida tropicalis isolate 22 after 48 hrs by microdilution broth method; conditions: isolate 22, 48 h; in short: as §1
Candida tropicalis [18] = assay: Antimicrobial activity against Candida tropicalis isolate 15 after 48 hrs by microdilution broth method; conditions: isolate 15, 48 h; in short: as §1
[19] = system: Cryptococcus deneoformans; assay: Antimicrobial activity against Cryptococcus neoformans var. neoformans isolate 27 after 48 hrs by microdilution broth method; conditions: isolate 27, 48 h; in short: as §1
Nakaseomyces glabratus [20] = assay: Antimicrobial activity against Candida glabrata isolate 30 after 48 hrs by microdilution broth method; in short: as §1
Pichia kudriavzevii [21] = assay: Antimicrobial activity against Candida krusei ATCC 6258 after 48 hrs by microdilution broth method; conditions: ATCC 6258, 48 h
Candida tropicalis [22] = assay: Antimicrobial activity against Candida tropicalis isolate 33 after 48 hrs by microdilution broth method; conditions: isolate 33, 48 h; in short: as §1
Nakaseomyces glabratus [23] = assay: Antimicrobial activity against Candida glabrata isolate 49 after 48 hrs by microdilution broth method; in short: as §1
Candida albicans [24] = assay: Antimicrobial activity against Candida albicans ATCC 90028 after 48 hrs by microdilution broth method; conditions: ATCC 90028, 48 h; in short: as §2
Candida albicans [25] = assay: Antimicrobial activity against Candida albicans isolate 41 after 48 hrs by microdilution broth method; conditions: isolate 41, 48 h; in short: as §1
Candida parapsilosis [26] = assay: Antimicrobial activity against Candida parapsilosis isolate 44 after 48 hrs by microdilution broth method; conditions: Lodderomyces parapsilosis, isolate 44, 48 h; in short: as §1

SMILES | MIC (Candida parapsilosis [1]) | MIC [2] | MIC (Candida parapsilosis [3]) | MIC (Nakaseomyces glabratus [4]) | MIC (Candida parapsilosis [5]) | MIC (Candida tropicalis [6]) | MIC (Nakaseomyces glabratus [7]) | MIC (Candida albicans [8]) | MIC (Pichia kudriavzevii [9]) | MIC (Candida albicans [10]) | MIC (Candida albicans [11]) | MIC [12] | MIC (Candida parapsilosis [13]) | MIC (Pichia kudriavzevii [15]) | MIC [16] | MIC (Candida tropicalis [17]) | MIC (Candida tropicalis [18]) | MIC [19] | MIC (Candida tropicalis [22]) | MIC (Candida albicans [24]) | other results
Cc1ccc(S(=O)(=O)/N=[N+](\[O-])c2c(-c3cccs3)nn(C)c2C)cc1 | > 128 µg/mL | 64 µg/mL (≈ 170 µM) | > 128 µg/mL | > 128 µg/mL | > 128 µg/mL | > 128 µg/mL | > 128 µg/mL | > 128 µg/mL | > 128 µg/mL | > 128 µg/mL | > 128 µg/mL | 128 µg/mL (≈ 340 µM) | > 128 µg/mL | > 128 µg/mL | 128 µg/mL (≈ 340 µM) | > 128 µg/mL | > 128 µg/mL | 64 µg/mL (≈ 170 µM) | > 128 µg/mL | > 128 µg/mL | MIC (Pichia kudriavzevii [14]): > 128 µg/mL; MIC (Nakaseomyces glabratus [20]): > 128 µg/mL; MIC (Pichia kudriavzevii [21]): > 128 µg/mL; MIC (Nakaseomyces glabratus [23]): > 128 µg/mL
C[C@@H]1[C@H](O)[C@@H](C)/C=C/C=C/C=C/C=C/C=C/C=C/C=C/[C@H](O[C@@H]2O[C@H](C)[C@@H](O)[C@H](N)[C@@H]2O)C[C@@H]2O[C@](O)(C[C@@H](O)C[C@@H](O)[C@H](O)CC[C@@H](O)C[C@@H](O)CC(=O)O[C@H]1C)C[C@H](O)[C@H]2C(=O)O [AMPHOTERICIN B] | 1 µg/mL (≈ 1.08 µM) | 0.25 µg/mL (≈ 0.271 µM) | 0.5 µg/mL (≈ 0.541 µM) | 1 µg/mL (≈ 1.08 µM) | 0.5 µg/mL (≈ 0.541 µM) | 1 µg/mL (≈ 1.08 µM) | 0.5 µg/mL (≈ 0.541 µM) | 1 µg/mL (≈ 1.08 µM) | – | 0.5 µg/mL (≈ 0.541 µM) | 0.5 µg/mL (≈ 0.541 µM) | 0.5 µg/mL (≈ 0.541 µM) | 0.5 µg/mL (≈ 0.541 µM) | 0.5 µg/mL (≈ 0.541 µM) | 0.5 µg/mL (≈ 0.541 µM) | 0.5 µg/mL (≈ 0.541 µM) | 1 µg/mL (≈ 1.08 µM) | 0.12 µg/mL (≈ 0.13 µM) | 1 µg/mL (≈ 1.08 µM) | 0.5 µg/mL (≈ 0.541 µM) | MIC (Candida albicans [25]): 0.5 µg/mL (≈ 0.541 µM); MIC (Candida parapsilosis [26]): 0.5 µg/mL (≈ 0.541 µM); MIC (Nakaseomyces glabratus [23]): 0.5 µg/mL (≈ 0.541 µM)
OC(Cn1cncn1)(Cn1cncn1)c1ccc(F)cc1F [FLUCONAZOLE] | 2 µg/mL (≈ 6.53 µM) | 0.5 µg/mL (≈ 1.63 µM) | 1 µg/mL (≈ 3.27 µM) | 16 µg/mL (≈ 52.2 µM) | 1 µg/mL (≈ 3.27 µM) | 1 µg/mL (≈ 3.27 µM) | > 256 µg/mL | 0.25 µg/mL (≈ 0.816 µM) | 64 µg/mL (≈ 209 µM) | 0.25 µg/mL (≈ 0.816 µM) | 0.12 µg/mL (≈ 0.392 µM) | 2 µg/mL (≈ 6.53 µM) | 1 µg/mL (≈ 3.27 µM) | 32 µg/mL (≈ 104 µM) | 4 µg/mL (≈ 13.1 µM) | 2 µg/mL (≈ 6.53 µM) | 1 µg/mL (≈ 3.27 µM) | 2 µg/mL (≈ 6.53 µM) | 1 µg/mL (≈ 3.27 µM) | 0.12 µg/mL (≈ 0.392 µM) | MIC (Candida albicans [25]): 0.12 µg/mL (≈ 0.392 µM); MIC (Pichia kudriavzevii [14]): 32 µg/mL (≈ 104 µM); MIC (Pichia kudriavzevii [21]): 32 µg/mL (≈ 104 µM); MIC (Candida parapsilosis [26]): 2 µg/mL (≈ 6.53 µM)
CC[C@@H]([C@H](C)O)n1ncn(-c2ccc(N3CCN(c4ccc(OC[C@@H]5CO[C@@](Cn6cncn6)(c6ccc(F)cc6F)C5)cc4)CC3)cc2)c1=O [POSACONAZOLE] | 0.12 µg/mL (≈ 0.171 µM) | 0.03 µg/mL (≈ 0.0428 µM) | 0.03 µg/mL (≈ 0.0428 µM) | 1 µg/mL (≈ 1.43 µM) | 0.06 µg/mL (≈ 0.0856 µM) | 0.12 µg/mL (≈ 0.171 µM) | > 8 µg/mL | 0.016 µg/mL (≈ 0.0228 µM) | 0.5 µg/mL (≈ 0.713 µM) | 0.008 µg/mL (≈ 0.0114 µM) | 0.008 µg/mL (≈ 0.0114 µM) | 0.06 µg/mL (≈ 0.0856 µM) | 0.03 µg/mL (≈ 0.0428 µM) | 0.25 µg/mL (≈ 0.357 µM) | 0.12 µg/mL (≈ 0.171 µM) | 0.25 µg/mL (≈ 0.357 µM) | 0.25 µg/mL (≈ 0.357 µM) | 0.06 µg/mL (≈ 0.0856 µM) | 0.12 µg/mL (≈ 0.171 µM) | 0.008 µg/mL (≈ 0.0114 µM) | MIC (Candida albicans [25]): 0.016 µg/mL (≈ 0.0228 µM); MIC (Pichia kudriavzevii [14]): 0.25 µg/mL (≈ 0.357 µM); MIC (Nakaseomyces glabratus [20]): 0.5 µg/mL (≈ 0.713 µM); MIC (Pichia kudriavzevii [21]): 0.25 µg/mL (≈ 0.357 µM); MIC (Candida parapsilosis [26]): 0.03 µg/mL (≈ 0.0428 µM); MIC (Nakaseomyces glabratus [23]): 0.25 µg/mL (≈ 0.357 µM)
C[C@@H](c1ncncc1F)[C@](O)(Cn1cncn1)c1ccc(F)cc1F [VORICONAZOLE] | 0.06 µg/mL (≈ 0.172 µM) | < 0.008 µg/mL | < 0.008 µg/mL | 0.25 µg/mL (≈ 0.716 µM) | 0.016 µg/mL (≈ 0.0458 µM) | 0.12 µg/mL (≈ 0.344 µM) | 4 µg/mL (≈ 11.5 µM) | 0.008 µg/mL (≈ 0.0229 µM) | 0.5 µg/mL (≈ 1.43 µM) | < 0.008 µg/mL | < 0.008 µg/mL | 0.016 µg/mL (≈ 0.0458 µM) | 0.008 µg/mL (≈ 0.0229 µM) | 0.12 µg/mL (≈ 0.344 µM) | 0.016 µg/mL (≈ 0.0458 µM) | 0.06 µg/mL (≈ 0.172 µM) | 0.06 µg/mL (≈ 0.172 µM) | 0.016 µg/mL (≈ 0.0458 µM) | < 0.008 µg/mL | 0.008 µg/mL (≈ 0.0229 µM) | MIC (Candida albicans [25]): < 0.008 µg/mL; MIC (Pichia kudriavzevii [14]): 0.25 µg/mL (≈ 0.716 µM); MIC (Nakaseomyces glabratus [20]): 0.25 µg/mL (≈ 0.716 µM); MIC (Pichia kudriavzevii [21]): 0.25 µg/mL (≈ 0.716 µM); MIC (Candida parapsilosis [26]): 0.016 µg/mL (≈ 0.0458 µM); MIC (Nakaseomyces glabratus [23]): 0.12 µg/mL (≈ 0.344 µM)
